According to publication PMC12198371 (Nature Communications, 2025):
Positions of bridges follow the written chain, without caps; N, C: chain ends. Residues, ends and D or L forms follow the SMILES beside them. No end group written: not given here.

Tests used:
α-chymotrypsin (PT5) = α-chymotrypsin (PT5) (Bos taurus, UniProt P00766); experiment: Yeast surface display titration; type: binding, bovine
[1] = biological target: carbapenemase GES-5 (PT3) (Klebsiella pneumoniae, UniProt Q09HD0); experiment: Surface plasmon resonance; type: binding; details: soluble chemically synthesised isomers of MP3.2
Summary of the method: (§1)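 Targets were amine-coupled with EDC/NHS, then ethanolamine pH 8.5. PT1 was coupled at 200 µg/mL and PT5 at 30 µg/mL, both in 10 mM NaAc pH 5.2. PT3 was coupled at 10 µg/mL in 10 mM NaAc pH 4.5. Two-fold dilutions of chemically synthesised peptide were run in PBS pH 7.4 with 0.005% Tween-20 and 2% DMSO, at 25 °C and 30 µL/min. KD, kon and koff were recorded.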

[2] = biological target: bovine α-chymotrypsin (PT5) (Bos taurus, UniProt P00766); experiment: Residual enzyme activity, chromogenic substrate; type: biochemical
streptavidin (PT2) = streptavidin (PT2) (Streptomyces avidinii, UniProt P22629); experiment: Yeast surface display titration; type: binding
strep-tactin (PH2.1) = experiment: Yeast surface display titration, specificity; type: binding; details: from KDapp values
aldolase (PT1) [3] = biological target: T1, aldolase (PT1) (Oryctolagus cuniculus, UniProt P00883); experiment: Yeast surface display titration; type: binding, rabbit
T1 sequence (P00883 1-364): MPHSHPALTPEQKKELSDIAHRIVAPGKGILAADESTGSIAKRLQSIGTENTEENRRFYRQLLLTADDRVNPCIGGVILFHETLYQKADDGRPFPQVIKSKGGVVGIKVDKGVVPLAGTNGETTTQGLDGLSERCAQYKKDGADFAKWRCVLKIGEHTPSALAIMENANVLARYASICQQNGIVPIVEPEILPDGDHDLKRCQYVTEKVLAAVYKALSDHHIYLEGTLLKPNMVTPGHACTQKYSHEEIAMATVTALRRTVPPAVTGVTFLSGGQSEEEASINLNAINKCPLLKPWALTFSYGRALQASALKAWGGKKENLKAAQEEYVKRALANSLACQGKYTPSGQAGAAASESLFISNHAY

aldolase (PT1) [4] = biological target: T1, aldolase (PT1); experiment: Surface plasmon resonance; type: binding, rabbit; details: PT1 (tetrameric), 600 pM vs 326 nM
Summary of the method: as §1

carbonic anhydrase (PT4) = carbonic anhydrase (PT4) (Bos taurus, UniProt P00921); experiment: Yeast surface display titration; type: binding, bovine; details: ratio of KDapp values
α-chymotrypsin = details: natural inhibitor, Fig. 9d; cited from earlier work

Chain of carbonic anhydrase (PT4) (P00921 whole entry): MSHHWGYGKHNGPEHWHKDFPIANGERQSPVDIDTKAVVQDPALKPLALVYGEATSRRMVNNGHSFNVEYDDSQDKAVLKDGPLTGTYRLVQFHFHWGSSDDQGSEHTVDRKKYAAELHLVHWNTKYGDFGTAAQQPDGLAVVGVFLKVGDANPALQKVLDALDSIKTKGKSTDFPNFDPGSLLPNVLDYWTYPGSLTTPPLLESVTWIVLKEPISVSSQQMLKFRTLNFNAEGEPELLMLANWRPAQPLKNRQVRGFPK
Chain of streptavidin (PT2) (P22629 37-163 limits assumed): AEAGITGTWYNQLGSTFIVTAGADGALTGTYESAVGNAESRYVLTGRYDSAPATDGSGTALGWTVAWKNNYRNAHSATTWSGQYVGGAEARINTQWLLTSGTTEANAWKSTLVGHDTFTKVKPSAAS
Chain of carbapenemase GES-5 (PT3) (Q09HD0 19-287): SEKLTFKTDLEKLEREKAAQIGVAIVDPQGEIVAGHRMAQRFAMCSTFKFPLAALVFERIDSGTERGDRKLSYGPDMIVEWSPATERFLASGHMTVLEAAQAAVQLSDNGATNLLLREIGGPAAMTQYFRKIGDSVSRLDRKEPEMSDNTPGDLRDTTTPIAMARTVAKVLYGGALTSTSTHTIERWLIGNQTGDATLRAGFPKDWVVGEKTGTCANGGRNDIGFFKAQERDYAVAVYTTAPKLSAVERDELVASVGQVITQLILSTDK

ACCYRIYCPCSG (also: bicyclic or more (positions not given here)) [MP5.3]
tighter binding to PT5 than MP5.5 (α-chymotrypsin (PT5); ratio of KDapp values): 3 fold

MP3.2.2: chemically synthesised ‘two rings’ isomer of MP3.2 (ACRYICLSFRHCGWFCSG-NH2; disulfide 12-16, 2-6; N-terminus assumed; SMILES CC[C@H](C)[C@@H]1NC(=O)[C@H](Cc2ccc(O)cc2)NC(=O)[C@H](CCCNC(=N)N)NC(=O)[C@@H](NC(=O)[C@H](C)N)CSSC[C@@H](C(=O)N[C@@H](CC(C)C)C(=O)N[C@@H](CO)C(=O)N[C@@H](Cc2ccccc2)C(=O)N[C@@H](CCCNC(=N)N)C(=O)N[C@@H](Cc2c[nH]cn2)C(=O)N[C@H]2CSSC[C@@H](C(=O)N[C@@H](CO)C(=O)NCC(N)=O)NC(=O)[C@H](Cc3ccccc3)NC(=O)[C@H](Cc3c[nH]c4ccccc34)NC(=O)CNC2=O)NC1=O)
interaction with immobilised PT3 (SPR), in words [1]: no or very weak interactions

CC[C@H](C)[C@H](NC(=O)[C@@H](NC(=O)CNC(=O)[C@H](CCCNC(=N)N)NC(=O)[C@H](CC(C)C)NC(=O)[C@@H]1CSSC[C@H](NC(=O)[C@H](C)N)C(=O)N[C@@H](C)C(=O)N[C@@H](Cc2c[nH]c3ccccc23)C(=O)N1)[C@@H](C)O)C(=O)N[C@H]1CSSC[C@@H](C(=O)N[C@@H](CO)C(=O)NCC(N)=O)NC1=O [MP5.4.2] (H-ACAWCLRGTICCSG-NH2; disulfide 2-5, 11-12)
Ki [2]: 11.3 nM

ACAWCLRGTICCSG (also: bicyclic or more (positions not given here)) [MP5.4]
tighter binding to PT5 than MP5.5 (α-chymotrypsin (PT5); ratio of KDapp values): 46 fold
Kd (α-chymotrypsin (PT5); read-out: KDapp, yeast-displayed peptide vs soluble PT5, text value): 0.2 nM

ACHYHPQFYMRCSG (disulfide 2-12 (inferred)) [MP2.6]
tighter binding to PT2 than MP2.4 (streptavidin (PT2); ratio of KDapp values): 6 fold
Kd (streptavidin (PT2); read-out: KDapp, yeast-displayed peptide vs soluble PT2, text value): 0.2 to 0.3 nM

CC[C@H](C)[C@@H]1NC(=O)[C@H](Cc2c[nH]c3ccccc23)NC(=O)[C@H]([C@@H](C)O)NC(=O)[C@H](Cc2c[nH]c3ccccc23)NC(=O)[C@H](CC(=O)O)NC(=O)[C@H](CCCNC(=N)N)NC(=O)[C@@H](NC(=O)[C@H](C)N)CSSC[C@@H](C(=O)N[C@@H](CO)C(=O)NCC(N)=O)NC(=O)[C@H](CCC(N)=O)NC1=O [MP5.1] (H-ACRDWTWIQCSG-NH2; disulfide 2-10)
higher binding affinity to PT5 than MP5.2 (α-chymotrypsin (PT5); ratio of KDapp values): 2 fold
tighter binding to PT5 than MP5.5 (α-chymotrypsin (PT5); ratio of KDapp values): 5 fold

ACIMVHYDRVECSG (disulfide 2-12 (inferred)) [MP2.3]
tighter binding to PH2.1 than to PT2 (strep-tactin (PH2.1)): ~2 fold

CC(C)C[C@@H]1NC(=O)[C@H](C(C)C)NC(=O)[C@H](CCC(=O)O)NC(=O)[C@@H](NC(=O)[C@H](C)N)CSSC[C@@H](C(=O)N[C@@H](CO)C(=O)NCC(N)=O)NC(=O)CNC(=O)[C@H]([C@@H](C)O)NC(=O)[C@H](Cc2c[nH]c3ccccc23)NC(=O)[C@H](CC(=O)O)NC(=O)[C@H](Cc2ccc(O)cc2)NC(=O)[C@H](CO)NC1=O [MP1.1] (H-ACEVLSYDWTGCSG-NH2; disulfide 2-12)
Kd (aldolase (PT1) [3]): 0.6 nM
discrepancy between KD by yeast surface titration and by SPR (aldolase (PT1) [4]): ~ 500 fold

ACSMCHPQGDFCYWACSG (also: bicyclic or more (positions not given here)) [MP2.1]
tighter binding to PH2.1 than to PT2 (strep-tactin (PH2.1)): ~ 10 fold

ACLVGPYYMLDCSG (disulfide 2-12 (inferred)) [MP4.1]
higher binding affinity for PT4 than MP4.4 (carbonic anhydrase (PT4)): 16 fold
tighter binding to PT4 than MP4.2 (carbonic anhydrase (PT4)): 4 fold
tighter binding to PT4 than MP4.3 (carbonic anhydrase (PT4)): 9 fold

CC[C@H](C)[C@@H]1NC(=O)[C@H]([C@@H](C)O)NC(=O)CNC(=O)[C@H](CCCNC(=N)N)NC(=O)[C@H](CC(C)C)NC(=O)[C@@H]2CSSC[C@@H](C(=O)N[C@@H](CO)C(=O)NCC(N)=O)NC(=O)[C@H](CSSC[C@H](NC(=O)[C@H](C)N)C(=O)N[C@@H](C)C(=O)N[C@@H](Cc3c[nH]c4ccccc34)C(=O)N2)NC1=O [MP5.4.1] (H-ACAWCLRGTICCSG-NH2; disulfide 2-11, 5-12)
Ki [2]: 50.8 nM

CC[C@H](C)[C@@H]1NC(=O)[C@H](C(C)C)NC(=O)[C@H](Cc2ccc(O)cc2)NC(=O)[C@H](Cc2ccccc2)NC(=O)[C@H](CCC(N)=O)NC(=O)[C@@H]2CCCN2C(=O)[C@H](Cc2c[nH]cn2)NC(=O)[C@H](Cc2ccc(O)cc2)NC(=O)[C@H](Cc2c[nH]cn2)NC(=O)[C@@H](NC(=O)[C@H](C)N)CSSC[C@@H](C(=O)N[C@@H](CO)C(=O)NCC(N)=O)NC1=O [MP2.2] (H-ACHYHPQFYVICSG-NH2; disulfide 2-12)
tighter binding to PT2 than MP2.5 (streptavidin (PT2); ratio of KDapp values): 3 fold

H-TVLRGCWTFSFPPKPCI-NH2 [HECI, reference compound]
Ki (α-chymotrypsin): 3900 nM

MP3.2.1: chemically synthesised ‘two rings’ isomer of MP3.2 (ACRYICLSFRHCGWFCSG-NH2; disulfide 2-12, 6-16; N-terminus assumed; SMILES CC[C@H](C)[C@@H]1NC(=O)[C@H](Cc2ccc(O)cc2)NC(=O)[C@H](CCCNC(=N)N)NC(=O)[C@@H](NC(=O)[C@H](C)N)CSSC[C@@H]2NC(=O)[C@H](Cc3c[nH]cn3)NC(=O)[C@H](CCCNC(=N)N)NC(=O)[C@H](Cc3ccccc3)NC(=O)[C@H](CO)NC(=O)[C@H](CC(C)C)NC(=O)[C@H](CSSC[C@@H](C(=O)N[C@@H](CO)C(=O)NCC(N)=O)NC(=O)[C@H](Cc3ccccc3)NC(=O)[C@H](Cc3c[nH]c4ccccc34)NC(=O)CNC2=O)NC1=O)
interaction with immobilised PT3 (SPR), in words [1]: no or very weak interactions
